Test results taken from PMC6686180 (Biochemistry, 2018).
Read-outs that look alike come from different tables or passages of the source. One block for each molecule: values may come before it. Ends that are not written are not given here. * marks the point of attachment. 5FAM = O=C1OC2(c3ccc(O)cc3Oc3cc(O)ccc32)c2ccc(C(=O)*)cc21

Key:
GGTase-I [1] = target: T1, GGTase-I (Rattus norvegicus, UniProt P53610+Q04631); experiment: Radiolabel prenylation assay: GGTase-I-catalyzed geranylgeranylation of RhoA; format: biochemical; settings: for effect of nucleotide on initial rate of RhoA geranylgeranylation / effect of nucleotide on endpoint level of incorporated isoprenoid: 25 μM GTP or GDP, RhoA 1.3 μM, GGTase-I 5 nM, without SmgGDS; for effect of nucleotide on initial rate of RhoA geranylgeranylation: 3H-GGPP 9 μM; for effect of nucleotide on endpoint level of incorporated isoprenoid: incubation 2 hr
FTase [2] = settings: addition of GDP or GTPγS; cited from earlier work
GGTase-I [3] = settings: cited from earlier work
RhoA [4] = experiment: Radiolabel prenylation assay of RhoA with SmgGDS-607; format: biochemical, human
RhoA [5] = settings: read-out: Kd of RhoA for GTPγS; with Mg^2+; cited from earlier work
FTase [6] = settings: FTase binding; cited from earlier work
[7] = target: biotinylated SmgGDS-607 (human) (UniProt P52306); experiment: BLI
[8] = target: biotinylated SmgGDS-607 (human) (UniProt P52306); experiment: BLI; remark: listed apart in the source
SmgGDS = settings: cells, cited from earlier work
[9] = target: RhoA 13mer (5-fam-…) (human); experiment: fluorescence polarisation
[10] = target: geranylgeranylated RhoA 13mer peptide (human); experiment: fluorescence polarisation
GGTase-I [11] = target: T1, GGTase-I; experiment: Peptide prenylation assay; format: biochemical; settings: GGTase-I 10 nM; for effect on GGTase-I activity with peptide substrate: 5 μM SmgGDS, dansyl-GCLVL, saturating GGPP (10 μM)
How it was run: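 GGTase-I (10 nM) and 10 μM GGPP were incubated at 30°C with varied dansyl-GCLVL (RhoA CaaX peptide), with or without SmgGDS (5 μM final) or GDP/GTP (30 μM final). Prenylation-dependent fluorescence (ex 340/em 520 nm) was read every 40 s for 2 h. Initial slopes were converted to velocity, and kcat and KM came from Michaelis-Menten fits of V/E.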

SmgGDS-607 = settings: non-farnesylated versus farnesylated RhoA; cited from earlier work
[12] = target: RhoA CaaX only peptide (5fam-GCLVL) (human); experiment: fluorescence polarisation
SmgGDS-558 = target: T2, SmgGDS-558 (human, UniProt P52306-2 1-558); experiment: fluorescence polarisation
T2 sequence (looked up): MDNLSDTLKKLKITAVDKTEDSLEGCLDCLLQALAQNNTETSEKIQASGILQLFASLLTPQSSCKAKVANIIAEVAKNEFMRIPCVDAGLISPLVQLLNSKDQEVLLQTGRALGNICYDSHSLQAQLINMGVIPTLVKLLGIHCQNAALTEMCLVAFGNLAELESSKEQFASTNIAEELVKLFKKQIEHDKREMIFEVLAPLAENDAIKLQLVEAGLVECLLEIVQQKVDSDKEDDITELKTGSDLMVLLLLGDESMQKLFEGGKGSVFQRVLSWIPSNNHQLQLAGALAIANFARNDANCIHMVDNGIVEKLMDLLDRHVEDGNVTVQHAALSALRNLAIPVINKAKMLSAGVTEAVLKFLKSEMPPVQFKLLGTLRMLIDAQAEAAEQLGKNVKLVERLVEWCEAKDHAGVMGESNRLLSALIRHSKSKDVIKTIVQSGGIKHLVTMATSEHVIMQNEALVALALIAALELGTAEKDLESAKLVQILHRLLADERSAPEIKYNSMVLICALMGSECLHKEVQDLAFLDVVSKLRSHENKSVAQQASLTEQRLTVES

RhoA (human) = experiment: inhibition of radiolabel prenylation
[13] = Buffer (no additive), GGPP 10 μM, 30°C, fluorescence

T1 sequence (P53610 whole entry, one chain of several): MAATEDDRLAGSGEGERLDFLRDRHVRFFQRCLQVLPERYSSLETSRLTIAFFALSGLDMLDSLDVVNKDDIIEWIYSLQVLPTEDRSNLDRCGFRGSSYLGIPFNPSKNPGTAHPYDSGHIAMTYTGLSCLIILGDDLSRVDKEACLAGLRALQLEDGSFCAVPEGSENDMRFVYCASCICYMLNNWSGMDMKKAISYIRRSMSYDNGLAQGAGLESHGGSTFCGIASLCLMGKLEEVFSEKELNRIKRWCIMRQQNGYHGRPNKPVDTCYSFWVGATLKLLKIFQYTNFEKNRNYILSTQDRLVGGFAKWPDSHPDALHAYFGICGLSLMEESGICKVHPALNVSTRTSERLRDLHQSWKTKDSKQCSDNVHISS

Kd [7]: 77 nM | Kd [8]: 249 nM
Molecule: RhoA (natural protein)

Kd [9]: 1900 nM | Kd [10]: > 16000 nM
Molecule: SmgGDS-607 (from UniProt P52306-1 1-607) (natural protein)

effect on GGTase-I activity with peptide substrate (GGTase-I [11]): not significantly altered
B1: SmgGDS-558: human SmgGDS 558-amino acid splice variant with 12 armadillo repeats (UniProt P52306–2) (protein)
chain: T2 sequence (looked up)
modifications: left off: His6-tev, end not stated, state not stated

Kd (SmgGDS-558): > 40000 nM
Molecule: 5FAM-GCLVL [RhoA CaaX only peptide (5fam-GCLVL)]

Ki (RhoA (human)): 85 nM
B2: SmgGDS-607 (natural protein)
chain: MDNLSDTLKKLKITAVDKTEDSLEGCLDCLLQALAQNNTETSEKIQASGILQLFASLLTPQSSCKAKVANIIAEVAKNEFMRIPCVDAGLISPLVQLLNSKDQEVLLQTGRALGNICYDSHEGRSAVDQAGGAQIVIDHLRSLCSITDPANEKLLTVFCGMLMNYSNENDSLQAQLINMGVIPTLVKLLGIHCQNAALTEMCLVAFGNLAELESSKEQFASTNIAEELVKLFKKQIEHDKREMIFEVLAPLAENDAIKLQLVEAGLVECLLEIVQQKVDSDKEDDITELKTGSDLMVLLLLGDESMQKLFEGGKGSVFQRVLSWIPSNNHQLQLAGALAIANFARNDANCIHMVDNGIVEKLMDLLDRHVEDGNVTVQHAALSALRNLAIPVINKAKMLSAGVTEAVLKFLKSEMPPVQFKLLGTLRMLIDAQAEAAEQLGKNVKLVERLVEWCEAKDHAGVMGESNRLLSALIRHSKSKDVIKTIVQSGGIKHLVTMATSEHVIMQNEALVALALIAALELGTAEKDLESAKLVQILHRLLADERSAPEIKYNSMVLICALMGSECLHKEVQDLAFLDVVSKLRSHENKSVAQQASLTEQRLTVES

The remaining lines, values behind:

Molecule: Nc1nc2c(ncn2[C@@H]2O[C@H](COP(=O)(O)OP(=O)(O)O)[C@@H](O)[C@H]2O)c(=O)[nH]1 [GDP]
effect of GDP on GGTase-I activity for RhoA (GGTase-I [1]; 20 μM GDP without SmgGDS-607, RhoA 3 μM, GGTase-I 10 nM, 3H-GGPP 1.8 μM, 4 min): does not affect GGTase-I activity for RhoA | effect of nucleotide on initial rate of RhoA geranylgeranylation (GGTase-I [1]): No difference was observed | effect of nucleotide on endpoint level of incorporated isoprenoid (GGTase-I [1]): no significant difference | FTase activity for farnesylation of H-Ras (FTase [2]): unaffected

Molecule: CC(C)=CCC/C(C)=C/CC/C(C)=C/CC/C(C)=C/COP(=O)(O)OP(=O)(O)O [GGPP, geranylgeranyl pyrophosphate]
Km (GGTase-I [3]; GGTase-I KM for GGPP): 0.003 µM

Molecule: Nc1nc2c(ncn2[C@@H]2O[C@H](COP(=O)(O)OP(=O)(O)OP(=O)(O)O)[C@@H](O)[C@H]2O)c(=O)[nH]1 [GTP]
effect of nucleotide on initial rate of RhoA geranylgeranylation (GGTase-I [1]): No difference was observed | effect of nucleotide on endpoint level of incorporated isoprenoid (GGTase-I [1]): no significant difference | restoration of RhoA geranylgeranylation at saturating GTP (RhoA [4]; 5 μM SmgGDS-607, versus level in absence of SmgGDS-607, RhoA 3 μM): do not restore RhoA geranylgeranylation to the level observed in the absence of SmgGDS-607 | concentration of GTP required to reach saturating RhoA geranylgeranylation (RhoA [4]; in the presence of 5 μM SmgGDS-607, RhoA 3 μM, GGTase-I 10 nM, 3H-GGPP 1.8 μM, 4 min): ~ 3 μM

Molecule: Nc1nc2c(ncn2[C@@H]2O[C@H](COP(=O)(O)OP(=O)(O)OP(O)(O)=S)[C@@H](O)[C@H]2O)c(=O)[nH]1 [GTPγS]
Kd (RhoA [5]): 160 nM

Molecule: GCVLS
Kd (FTase [6]): 58 nM

Molecule: RhoA G14V: constitutively active mutant, predominantly bound to GTP
co-immunoprecipitation of SmgGDS (SmgGDS): did not co-immunoprecipitate detectable amounts of SmgGDS

Molecule: RhoA T19N: dominant negative mutant of RhoA, predominantly nucleotide-free in cells
co-immunoprecipitation of SmgGDS-607 (SmgGDS; versus wildtype RhoA): co-immunoprecipitates greater amounts of SmgGDS-607 than wildtype RhoA

Molecule: dansyl-GCLVL [dansyl GCLVL]
Km (GGTase-I [11]; [13]): 1.9 ± 0.8 µM | kcat (GGTase-I [11]; [13]): 0.046 ± 0.009 s⁻¹

Molecule: dansyl-GCVLL
kcat (GGTase-I [3]; peptide substrate dansyl-GCVLL): 0.051 s⁻¹

Molecule: non-farnesylated RhoA: non-farnesylated RhoA of the recent structural study
affinity for SmgGDS-607 (SmgGDS-607): had higher affinity for SmgGDS-607 than farnesylated RhoA

Molecule: protein geranylgeranyltransferase I (from UniProt Q04631 1-377) (complex)
Kd [9]: 56 nM | Kd [12]: 2200 nM

B3: SmgGDS-607: human SmgGDS 607-amino acid splice variant with one additional armadillo repeat (UniProt P52306–1) (protein)
chain: B2 chain
modifications: left off: His6-tev, end not stated, state not stated
inhibition of RhoA prenylation catalyzed by GGTase-I (overall statement) (RhoA [4]; in vitro radiolabel incorporation assay): completely inhibits RhoA prenylation | effect on GGTase-I activity with peptide substrate (GGTase-I [11]): not significantly altered
